hERG rescue: hERG (human) protection from proarrhythmic block. Q12809. 0.51% of 310,000 active. CHO-hERG, FluxOR thallium flux, dofetilide IC70 present. activation (rescue from dofetilide block), less the hit threshold, % at 10 µM;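 active = activation above the mean of controls blocked by dofetilide plus 5 SD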;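 note: thallium influx through hERG after potassium depolarization seen as dye fluorescence rise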
KCNK3 block: human KCNK3 channel inhibition, primary screen; O14649; 0.84% of 340,000 active; B-score at 10 µM; CHO-KCNK3 thallium flux, FluxOR fluorescence; hits give low values; AID 602410;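 active = B-score under library mean minus 4 SD, starting fluorescence ratio at most library mean plus 5 SD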;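 note: more negative B-score means stronger inhibition of thallium flux through KCNK3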
KCNQ1 inh: human KCNQ1 channel inhibition; P51787; CHO-K1 KCNQ1, FluxOR thallium flux fluorescence; hits give high values; B-score at 10 µM; 1.3% of 310,000 active;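 active = compounds whose thallium flux B-score, printed positive for inhibition, exceeds three library SD while starting fluorescence stays within three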;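 note: channel opened by potassium depolarization with thallium stimulus after 20 min compound exposure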
KCNQ1 act: human KCNQ1 channel potentiation or activation. 0.35% of 310,000 active. B-score at 10 µM. P51787. AID 2648. CHO-K1 KCNQ1, thallium flux FluxOR fluorescence; hits give high values;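 active = fluorescence ratio B-score, a plate-corrected score, at least three library SD, with initial intensity B-score within 5 SD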
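assay system = CHO-K1 cells stably expressing KCNQ1 | medium = assay buffer, equal DMSO in all wells | timing = 37 °C overnight plating, 90-min dark dye load, 20-min compound pretreatment | measured by = kinetic FluxOR thallium fluorescence, 10-s 1-Hz baseline, 110-s post-stimulus read | measure = fluorescence change relative to baseline, converted to B score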
KCC2 mod: modulates chloride dependent transport by human KCC2; Q9H2X9; KCC2 cells, thallium flux FluoZin-2 fluorescence; B-score of Tl+ flux slope (higher = more flux/activation; lower = inhibition) at 10 µM; 2.2% of 190,000 active; AID 1456;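 active = thallium flux slope and its plate-corrected score both differing from the plate sample mean at a set confidence after two filtering rounds, in either direction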;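 note: slope of fluorescence scaled to starting intensity during 10 to 20 s after thallium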
KCNK9 inh: human KCNK9 channel inhibition | Q9NPC2 | HEK293 KCNK9, FluxOR thallium flux fluorescence; hits give low values | B-score at 10 µM | 1.2% of 310,000 active;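 active = ratio B-score over 3 SD below the library mean, with starting fluorescence within 5 SD of its mean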;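 note: negative B-score means less thallium flux so channel inhibition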
KCC2 secondary: KCC2 (human) modulation, secondary assay | shares compounds with KCC2 mod | HEK293-KCC2, thallium flux, FluoZin2 fluorescence; hits give high values | normalised thallium flux (F/F0 slope) at 10 µM | 15% of 3,700 active;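 active = thallium flux slope above the same plate's solvent-only control mean plus 3 SD; inconclusive = the two replicate wells disagree; inactive = no significant difference from solvent-only control wells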
KCC2 bumet counter: thallium flux despite bumetanide block in KCC2 cells, secondary assay 3 | shares compounds with KCC2 mod | 49% of 3,700 active | HEK293-KCC2 + bumetanide/ouabain, thallium flux FluoZin2; hits give high values | AID 1714 | normalized thallium flux at 10 µM;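 active = thallium entry rate above the same plate's blocked-transporter control wells by more than 3 SD; inconclusive = the two repeat wells disagree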;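 note: raw slope of fluorescence over initial fluorescence between 10 and 20 s after thallium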
KCC2 secondary2: KCC2 (human) modulation, second secondary assay; shares compounds with KCC2 mod; HEK293-KCC2, thallium flux FluoZin2 fluorescence; actives lie on both sides; F/F0 rise rate, 10–20 s post-thallium; normalized thallium flux at 10 µM; 23% of 3,700 active; AID 1715;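 active = thallium flux slope more than 3 SD above or below the plate's solvent-only control mean, mostly below; inconclusive = the two repeat wells disagreed; inactive = no significant shift from solvent-only controls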;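 note: raw slope with 0.1% DMSO as baseline and bumetanide as block control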
HEK counter1: acts in parental HEK cells, KCC2 counter-screen; shares compounds with KCC2 mod; HEK293 parental cells, thallium flux FluoZin2, ouabain; baseline-ratio fluorescence slope, 10–20 s after thallium; thallium flux rate (normalised fluorescence) at 10 µM; 46% of 3,700 active;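 active = thallium flux rate significantly above the same plate's solvent-only control wells, beyond their mean plus 3 SD; inconclusive = the two replicate wells gave conflicting results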
KCC2 ouabain: modulates human KCC2 on retest with ouabain; shares compounds with KCC2 mod; HEK293-KCC2, thallium flux FluoZin2 fluorescence; bidirectional: low = inhibitor, high = activator; raw Tl+ flux slope (below DMSO = inhibition, above = activation) at 10 µM; 48% of 3,700 active;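 active = thallium flux slope beyond 3 SD from same-plate DMSO control mean in most replicates, usually higher, sometimes lower; inconclusive = repeat tests gave conflicting results; inactive = no significant difference from controls in most replicates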;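 note: slope of initial-normalized fluorescence between seconds 10 and 20 after thallium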
HEK counter2: parental HEK flux effect, counter-screen 2. AID 1718. 33% of 3,700 active. HEK293 parental, thallium flux FluoZin-2 fluorescence slope. shares compounds with KCC2 mod. thallium flux slope at 10 µM;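 active = thallium flux slope above the same plate's solvent-control mean plus 3 SD in both duplicate wells; inconclusive = duplicate wells that disagreed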;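 note: run without ouabain in cells lacking the KCC2 cotransporter; slope of fluorescence scaled to its starting value between 10 and 20 s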
The depositor's hits bear a star; i = inactive; ? = inconclusive; . = no result given. Only some compounds are listed: those with a hit (about 4.1% of all), similar ones and a draw of the others.

SMILES	hERG rescue	KCNK3 block	KCNQ1 inh	KCNQ1 act	KCC2 mod	KCNK9 inh	KCC2 secondary	KCC2 bumet counter	KCC2 secondary2	HEK counter1	KCC2 ouabain	HEK counter2
O=C(Nc1ccc(N2CCCCC2)c(Cl)c1)c1ccc(N2CCOCC2)c([N+](=O)[O-])c1	-4	i	i	i	.	i	.	.	.	.	.	.
CC(C)Cn1c(N)c(C(=O)COC(=O)c2cc(-c3ccco3)nc3ccccc23)c(=O)n(C)c1=O	-12	i	i	i	0.16	i	.	.	.	.	.	.
C=CCN1CCc2c(cc(O)c(O)c2Cl)C(c2ccccc2)C1 (configuration not stated)	-7	i	i	i	-3*	i	0.0062	0.0053	0.029	0.0078	0.018	0.011
CC(=O)C1=C(C)NC(SCC(N)=O)=C(C#N)C1c1ccco1 (configuration not stated)	-5	i	i	i	-0.2	i	.	.	.	.	.	.
C/C(=N\NC(=O)c1ccccc1F)c1cccc(NC(=O)c2ccc(C)cc2)c1	-14	i	i	i	.	i	.	.	.	.	.	.
CCOC(=O)c1c(C)[nH]c(C(=O)NCc2ccco2)c1C	-3	.	i	i	-0.56	i	.	.	.	.	.	.
Cc1ccc(Cl)cc1N1CCN(C(=O)CNC(=O)c2ccc(Br)o2)CC1	.	i	.	.	.	.	.	.	.	.	.	.
c1ccc(CSc2nnc(-c3ccco3)n2Cc2ccco2)cc1	-11	i	i	i	.	i	0.0056	?	0.026*	0.0051*	0.014*	0.0086*
CC(C)CCCCCCCCCCCCC(=O)NCC(=O)NC1C(O)C(O)C(Nc2ncnc3nc[nH]c23)OC1C(O)CO (configuration not stated)	.	i	.	.	.	.	.	.	.	.	.	.
CCN(CC)c1ccc(/C=N/NC(=S)NC)c(O)c1	-23	i	i	i	5.1*	i	0.0091	0.013*	0.031	?	0.022	0.01
Cc1cc(/C=C2\SC(=S)NC2=O)c(C)n1C1CC1	-17	i	i	i	5.6*	i	0.0086	0.029*	0.025*	0.015*	0.025*	0.011*
CC1=NN(c2ccc(F)cc2)C(=O)C1C(c1cccc(O)c1)c1c(C)[nH]n(-c2ccc(F)cc2)c1=O (configuration not stated)	-12	i	i	i	0.48	i	.	.	.	.	.	.
Cc1nc(N2CCN(Cc3ccccc3)CC2)c(C#N)c2c1COC(C)(C)C2	-12	i	i	i	-3.4*	i	0.0056	0.003	0.021*	?	0.011*	0.0093
Cc1cc(C)n(-c2nc3sc4c(c3c(=O)[nH]2)CCCC4)n1	-5	.	i	13*	42*	i	0.0083	0.1*	0.098*	0.1*	0.089*	0.069*
CCOC(=O)c1ccc(-c2c(-c3ccccc3OC)sc3cc4c(cc23)OCO4)cc1F	.	i	.	.	.	.	.	.	.	.	.	.
CCCc1cc(=O)[nH]c(SCC(=O)N2CC3(C)CC2CC(C)(C)C3)n1 (configuration not stated)	.	i	.	.	.	.	.	.	.	.	.	.
COc1ccc(C(NC(=O)c2ccco2)c2ccc(OC)c(OC)c2)cc1OC	-4	i	i	i	0.5	i	.	.	.	.	.	.
COC(=O)c1cc(OC)c(OC)cc1NC(=S)N1CCCCC1	-5	i	i	i	-3.9*	i	0.0062	0.005	0.031	0.0074	0.02	0.011
Cc1cc(O)c(/C=N/OCc2ccc(Cl)cc2Cl)c(=O)o1	-1	i	i	i	0.019	i	.	.	.	.	.	.
O=C(Cc1ccsc1)N1CCc2c([nH]c3ccccc23)C1c1ccccn1 (configuration not stated)	-7	i	i	i	.	i	.	.	.	.	.	.
Cc1cccc(NC(=O)c2ccc(Cl)c(S(=O)(=O)N3CCCCCC3)c2)n1	.	i	.	.	.	.	.	.	.	.	.	.
CC1CN(C(=O)c2ccccc2OCc2ccccc2Cl)CC(C)O1 (configuration not stated)	.	i	.	.	.	.	.	.	.	.	.	.
O=C(CSc1nccc2ccccc12)N1CCN(c2ccccn2)CC1	-17	i	i	i	-3.3*	i	0.0066	0.0045	0.027	0.0076	0.015*	0.01
Cc1ccc(C)c(S(=O)(=O)NC(C)C(=O)Nc2ccc(-c3nc4ccccc4s3)cc2)c1 (configuration not stated)	-3	i	i	i	4.8*	i	0.017	0.0059*	0.03	?	0.017	0.011
c1ccc(-c2ccc(-n3ccnc3)cc2)cc1	4	i	i	i	.	i	0.009	0.0055	?	0.0035	0.017*	0.01
SMILES	hERG rescue	KCNK3 block	KCNQ1 inh	KCNQ1 act	KCC2 mod	KCNK9 inh	KCC2 secondary	KCC2 bumet counter	KCC2 secondary2	HEK counter1	KCC2 ouabain	HEK counter2
CCOc1ccc(NC(=O)c2ccccc2OC)cc1	-9	i	i	i	-4.7*	i	0.0077	0.0051	0.03	0.0084	0.019	0.012
CN(C)/C=N/C1=C(C#N)C(c2cccs2)c2ccc3ccccc3c2O1 (configuration not stated)	.	i	.	.	1.2	.	.	.	.	.	.	.
O=C(CSc1nnnn1-c1cccc2ccccc12)Nc1ccc(C(=O)O)cc1	-10	i	i	i	.	i	.	.	.	.	.	.
N#C/C(=C(/O)c1ccc(F)cc1)c1nc2ccccc2s1	-11	i	i	i	-4.8*	i	0.0073	0.0058	0.032	0.0059*	0.016*	0.0096
O=C(Cc1coc(-c2ccc(F)cc2)n1)Nc1ccccc1	.	i	.	.	-3.8*	.	0.01	0.0057	?	0.0068	0.035*	0.0098
C=CCn1c(O)c(N=NC(=S)Nc2ccccc2F)c2ccccc21	102*	i	i	48*	107*	i	0.036*	0.14*	0.05*	?	0.089*	0.028*
S=c1[nH]nc(-c2ccco2)n1/N=C/c1ccc(Cl)cc1	1	i	i	i	4.1*	i	0.015*	0.15*	0.032	0.053*	0.074*	0.013*

Compound activity (PubChem BioAssay)
